Key:
Botrytis cinerea = experiment: Antifungal activity against Botryotinia fuckeliana in cucumber seedlings assessed as reduction in gray mold measured after 4 days by pot test; type: functional
Outline: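 Emulsifiable-concentrate formulations were diluted in water and foliar-sprayed to run-off onto cotyledon-stage seedlings. Plants were held 1 day in the greenhouse, then inoculated with agar gel carrying B. cinerea and kept 4 more days at 20°C, humid and dark. Infection degree was scored against untreated controls. pED50 is the negative log of the molar concentration giving 50% control.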

Blumeria graminis = experiment: Antifungal activity against Blumeria graminis in wheat seedlings assessed as reduction in powdery mildew at 20 degC measured after 10 days by pot test; type: functional

Structure (SMILES) | pED50 (Botrytis cinerea) | pED50 (Blumeria graminis)
CC(C)(C)/C(=C/c1ccc(C(F)(F)F)cc1)C(=O)n1ccnc1 | 3.04 | 4.19
CC(C)(C)/C(=C/c1ccc(C#N)cc1)C(=O)n1ccnc1 | 4.4 | 5.89
CC(C)(C)/C(=C/c1ccc(Cl)cc1)C(=O)n1ccnc1 | 4.82 | 5.92
CC(C)(C)/C(=C/c1ccccc1)C(=O)n1ccnc1 | 3.4 | 4.17
Cc1ccc(/C=C(\C(=O)n2ccnc2)C(C)(C)C)cc1 | 3.43 | 3.92
CC(C)(C)/C(=C\c1ccc(Cl)cc1)C(=O)n1ccnc1 | 2.92 | 3.52
CC(C)(C)/C(=C/c1ccc(Br)cc1)C(=O)n1ccnc1 | 4.63 | 5.96

Reference: ChEMBL document CHEMBL3046092, “Synthesis and fungicidal activity of 1-(alpha-tert-butylcinnamoyl)imidazoles” (2002)
